Test results reported in ChEMBL document CHEMBL4330096, “Discovery of potent and selective 5-azaindazole inhibitors of leucine-rich repeat kinase 2 (LRRK2) - Part 1” (Bioorg Med Chem Lett, 2019).

Tests used:
[1] = molecular target: Serine/threonine-protein kinase Nek6 (Homo sapiens) (UniProt Q9HC98); test: Inhibition of NEK6 (unknown origin) at 10 uM relative to control
Summary of the method: (§1)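 Single-concentration screen of each compound against a 59-protein-kinase panel, run at 10 µM or 1 µM. Activity relative to control is shown as a heat map across the panel.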

[2] = molecular target: Insulin-like growth factor 1 receptor (Homo sapiens) (UniProt P08069); test: Inhibition of IGF1R (unknown origin) at 10 uM relative to control
Chain of Insulin-like growth factor 1 receptor (Homo sapiens) (P08069 31-736 limits assumed): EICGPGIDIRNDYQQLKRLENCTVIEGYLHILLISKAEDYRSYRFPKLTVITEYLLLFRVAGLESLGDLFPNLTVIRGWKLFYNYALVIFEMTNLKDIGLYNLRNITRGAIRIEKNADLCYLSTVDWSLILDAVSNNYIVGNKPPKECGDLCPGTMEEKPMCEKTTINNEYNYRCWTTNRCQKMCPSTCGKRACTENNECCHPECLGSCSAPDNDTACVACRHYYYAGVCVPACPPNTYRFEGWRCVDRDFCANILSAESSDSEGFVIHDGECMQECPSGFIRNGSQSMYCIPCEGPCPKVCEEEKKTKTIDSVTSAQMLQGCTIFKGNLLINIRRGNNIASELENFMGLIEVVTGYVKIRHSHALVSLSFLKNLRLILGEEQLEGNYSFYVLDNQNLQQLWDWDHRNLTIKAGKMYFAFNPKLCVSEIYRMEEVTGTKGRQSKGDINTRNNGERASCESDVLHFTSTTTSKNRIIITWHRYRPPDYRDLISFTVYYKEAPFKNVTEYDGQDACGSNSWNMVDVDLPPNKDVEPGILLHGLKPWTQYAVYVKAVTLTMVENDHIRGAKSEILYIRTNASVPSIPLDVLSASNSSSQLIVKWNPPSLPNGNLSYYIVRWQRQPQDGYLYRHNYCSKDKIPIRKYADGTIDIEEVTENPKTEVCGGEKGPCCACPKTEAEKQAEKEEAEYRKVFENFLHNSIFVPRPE
Chain of Insulin-like growth factor 1 receptor (Homo sapiens) (P08069 741-1367 limits assumed): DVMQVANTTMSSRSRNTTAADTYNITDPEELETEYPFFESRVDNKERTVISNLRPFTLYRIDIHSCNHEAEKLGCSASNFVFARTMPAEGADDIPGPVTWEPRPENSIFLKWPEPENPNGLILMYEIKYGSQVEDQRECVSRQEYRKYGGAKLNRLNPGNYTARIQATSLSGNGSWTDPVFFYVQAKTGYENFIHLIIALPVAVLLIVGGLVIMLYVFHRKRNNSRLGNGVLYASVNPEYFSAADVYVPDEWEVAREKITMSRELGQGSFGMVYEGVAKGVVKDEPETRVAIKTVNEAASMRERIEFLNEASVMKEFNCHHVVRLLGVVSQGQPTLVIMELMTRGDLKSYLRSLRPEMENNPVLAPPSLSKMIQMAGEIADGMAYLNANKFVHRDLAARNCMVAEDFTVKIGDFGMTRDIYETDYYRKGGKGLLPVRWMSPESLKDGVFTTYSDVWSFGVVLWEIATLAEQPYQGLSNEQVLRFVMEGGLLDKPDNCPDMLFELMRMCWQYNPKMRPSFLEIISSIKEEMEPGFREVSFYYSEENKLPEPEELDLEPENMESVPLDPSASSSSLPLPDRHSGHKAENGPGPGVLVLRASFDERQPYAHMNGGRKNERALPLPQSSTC
Summary of the method: (§2)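 Single-point screen of each compound against a panel of 59 protein kinases, at 1 or 10 μM. The panel data are also summarised as a rescaled geometric mean selectivity score.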

[3] = molecular target: Mitogen-activated protein kinase 8 (Homo sapiens) (UniProt P45983); test: Inhibition of JNK1 (unknown origin) at 10 uM relative to control; summary of the method: as §2
Chain of Mitogen-activated protein kinase 8 (Homo sapiens) (P45983 whole entry): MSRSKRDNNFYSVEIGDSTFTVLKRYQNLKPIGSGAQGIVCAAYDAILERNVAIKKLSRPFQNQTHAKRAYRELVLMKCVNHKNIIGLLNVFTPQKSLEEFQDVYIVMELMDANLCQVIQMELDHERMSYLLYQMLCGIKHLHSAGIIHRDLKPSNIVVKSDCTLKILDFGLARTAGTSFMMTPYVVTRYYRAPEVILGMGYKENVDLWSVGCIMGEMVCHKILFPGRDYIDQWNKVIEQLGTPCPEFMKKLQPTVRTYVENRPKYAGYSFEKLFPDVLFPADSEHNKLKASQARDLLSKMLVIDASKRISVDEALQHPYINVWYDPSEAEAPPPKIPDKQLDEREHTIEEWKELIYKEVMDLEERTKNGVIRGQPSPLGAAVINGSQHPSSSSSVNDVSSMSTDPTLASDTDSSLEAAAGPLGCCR

[4] = molecular target: T1, Serine/threonine-protein kinase Chk1 (Homo sapiens) (UniProt O14757); test: Inhibition of CHK1 (unknown origin) at 10 uM relative to control; summary of the method: as §2
T1 sequence (whole entry): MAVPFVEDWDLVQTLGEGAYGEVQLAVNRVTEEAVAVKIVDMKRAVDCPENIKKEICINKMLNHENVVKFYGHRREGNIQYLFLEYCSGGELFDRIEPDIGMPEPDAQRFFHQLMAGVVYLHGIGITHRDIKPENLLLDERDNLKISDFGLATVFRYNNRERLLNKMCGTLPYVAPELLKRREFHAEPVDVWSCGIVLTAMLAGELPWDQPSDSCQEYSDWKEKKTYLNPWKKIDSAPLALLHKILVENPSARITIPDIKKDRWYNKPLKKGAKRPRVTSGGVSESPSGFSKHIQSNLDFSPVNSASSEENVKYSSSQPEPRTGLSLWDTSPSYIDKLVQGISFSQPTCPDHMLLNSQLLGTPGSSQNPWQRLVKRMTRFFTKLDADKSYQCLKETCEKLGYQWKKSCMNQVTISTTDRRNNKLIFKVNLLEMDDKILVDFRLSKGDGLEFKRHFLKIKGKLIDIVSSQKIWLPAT

[5] = molecular target: MAP kinase-interacting serine/threonine-protein kinase 1 (Homo sapiens) (UniProt Q9BUB5); test: Inhibition of MNK1 (unknown origin) at 10 uM relative to control; summary of the method: as §1
Chain of MAP kinase-interacting serine/threonine-protein kinase 1 (Homo sapiens) (Q9BUB5 whole entry, looked up): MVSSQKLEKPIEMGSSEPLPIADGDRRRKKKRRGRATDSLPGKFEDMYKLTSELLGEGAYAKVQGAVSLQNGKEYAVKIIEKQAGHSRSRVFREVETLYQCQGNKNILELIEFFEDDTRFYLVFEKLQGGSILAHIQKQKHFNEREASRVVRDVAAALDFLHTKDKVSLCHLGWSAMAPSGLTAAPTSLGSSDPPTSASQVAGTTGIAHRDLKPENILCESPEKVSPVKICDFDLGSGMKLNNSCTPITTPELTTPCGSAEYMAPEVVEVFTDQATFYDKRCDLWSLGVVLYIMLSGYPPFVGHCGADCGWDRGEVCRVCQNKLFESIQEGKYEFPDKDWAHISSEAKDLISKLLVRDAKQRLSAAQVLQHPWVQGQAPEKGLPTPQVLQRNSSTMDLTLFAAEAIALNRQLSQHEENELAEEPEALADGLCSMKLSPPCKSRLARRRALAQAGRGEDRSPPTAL

[6] = molecular target: T2, Ephrin type-B receptor 3 (Homo sapiens) (UniProt P54753); test: Inhibition of EPHB3 (unknown origin) at 1 uM relative to control; summary of the method: as §2
T2 sequence (whole entry): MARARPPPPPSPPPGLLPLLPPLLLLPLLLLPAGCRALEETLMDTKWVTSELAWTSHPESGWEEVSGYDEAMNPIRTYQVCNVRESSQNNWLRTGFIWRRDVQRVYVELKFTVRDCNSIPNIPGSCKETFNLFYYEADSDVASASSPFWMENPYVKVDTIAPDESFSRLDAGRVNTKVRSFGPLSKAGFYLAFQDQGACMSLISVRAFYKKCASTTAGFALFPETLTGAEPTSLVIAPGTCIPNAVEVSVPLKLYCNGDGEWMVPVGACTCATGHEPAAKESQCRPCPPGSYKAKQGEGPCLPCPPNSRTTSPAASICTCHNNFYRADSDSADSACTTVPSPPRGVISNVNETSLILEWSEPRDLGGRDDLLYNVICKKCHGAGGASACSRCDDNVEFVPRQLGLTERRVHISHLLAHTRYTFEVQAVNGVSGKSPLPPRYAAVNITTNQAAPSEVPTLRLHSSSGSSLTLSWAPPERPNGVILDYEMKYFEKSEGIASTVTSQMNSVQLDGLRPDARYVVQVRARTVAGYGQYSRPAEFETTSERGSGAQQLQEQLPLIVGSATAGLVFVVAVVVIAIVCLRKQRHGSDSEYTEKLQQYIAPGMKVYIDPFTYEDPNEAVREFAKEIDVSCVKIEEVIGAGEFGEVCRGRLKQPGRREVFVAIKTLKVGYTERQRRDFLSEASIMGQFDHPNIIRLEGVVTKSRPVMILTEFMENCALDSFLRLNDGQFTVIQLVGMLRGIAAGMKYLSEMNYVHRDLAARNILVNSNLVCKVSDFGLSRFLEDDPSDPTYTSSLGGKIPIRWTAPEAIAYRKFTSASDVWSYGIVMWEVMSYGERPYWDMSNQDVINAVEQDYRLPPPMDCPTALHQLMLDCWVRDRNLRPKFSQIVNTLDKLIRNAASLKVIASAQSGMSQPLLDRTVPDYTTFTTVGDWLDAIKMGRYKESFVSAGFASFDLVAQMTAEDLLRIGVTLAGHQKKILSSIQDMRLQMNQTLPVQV

[7] = molecular target: MAP kinase-interacting serine/threonine-protein kinase 1 (Homo sapiens) (UniProt Q9BUB5); test: Inhibition of MNK1 (unknown origin) at 1 uM relative to control; summary of the method: as §1
[8] = molecular target: T3, Eukaryotic elongation factor 2 kinase (Homo sapiens) (UniProt O00418); test: Inhibition of EF2K (unknown origin) at 1 uM relative to control; summary of the method: as §2
T3 sequence (whole entry): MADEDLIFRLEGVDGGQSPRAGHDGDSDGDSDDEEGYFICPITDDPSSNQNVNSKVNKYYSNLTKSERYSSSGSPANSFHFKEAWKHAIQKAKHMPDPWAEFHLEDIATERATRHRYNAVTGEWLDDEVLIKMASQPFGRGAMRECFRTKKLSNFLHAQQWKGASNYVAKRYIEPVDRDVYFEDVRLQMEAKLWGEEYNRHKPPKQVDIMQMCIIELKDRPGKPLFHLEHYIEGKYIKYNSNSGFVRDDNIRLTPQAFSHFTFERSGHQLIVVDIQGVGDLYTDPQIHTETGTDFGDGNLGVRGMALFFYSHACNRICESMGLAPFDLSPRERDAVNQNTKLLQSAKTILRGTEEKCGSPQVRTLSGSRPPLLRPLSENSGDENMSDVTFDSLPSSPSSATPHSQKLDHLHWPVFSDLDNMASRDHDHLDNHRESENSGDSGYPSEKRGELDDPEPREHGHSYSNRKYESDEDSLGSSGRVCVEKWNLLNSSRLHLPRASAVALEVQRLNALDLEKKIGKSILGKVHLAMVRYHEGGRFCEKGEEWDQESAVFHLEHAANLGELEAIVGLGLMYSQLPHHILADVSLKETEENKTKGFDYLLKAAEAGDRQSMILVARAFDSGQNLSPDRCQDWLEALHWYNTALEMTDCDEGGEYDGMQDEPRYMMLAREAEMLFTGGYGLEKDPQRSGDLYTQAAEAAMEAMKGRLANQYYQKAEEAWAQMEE

[9] = molecular target: Mitogen-activated protein kinase 9 (Homo sapiens) (UniProt P45984); test: Inhibition of JNK2 (unknown origin) at 1 uM relative to control; summary of the method: as §2
Chain of Mitogen-activated protein kinase 9 (Homo sapiens) (P45984 whole entry, looked up): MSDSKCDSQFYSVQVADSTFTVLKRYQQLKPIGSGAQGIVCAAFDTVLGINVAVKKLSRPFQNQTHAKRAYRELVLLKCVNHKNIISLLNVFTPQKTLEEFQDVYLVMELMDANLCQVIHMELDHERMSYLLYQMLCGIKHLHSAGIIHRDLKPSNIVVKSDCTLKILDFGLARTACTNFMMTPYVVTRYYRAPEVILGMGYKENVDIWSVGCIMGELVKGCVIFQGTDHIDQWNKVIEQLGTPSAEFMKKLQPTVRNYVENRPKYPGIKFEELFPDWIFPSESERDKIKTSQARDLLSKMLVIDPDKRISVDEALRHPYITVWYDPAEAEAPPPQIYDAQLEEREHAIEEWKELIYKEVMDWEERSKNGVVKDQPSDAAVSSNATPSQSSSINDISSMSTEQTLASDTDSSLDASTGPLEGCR

[10] = molecular target: Tyrosine-protein kinase Lck (Homo sapiens) (UniProt P06239); test: Inhibition of Lck (unknown origin) at 1 uM relative to control; summary of the method: as §2
Chain of Tyrosine-protein kinase Lck (Homo sapiens) (P06239 2-509 limits assumed): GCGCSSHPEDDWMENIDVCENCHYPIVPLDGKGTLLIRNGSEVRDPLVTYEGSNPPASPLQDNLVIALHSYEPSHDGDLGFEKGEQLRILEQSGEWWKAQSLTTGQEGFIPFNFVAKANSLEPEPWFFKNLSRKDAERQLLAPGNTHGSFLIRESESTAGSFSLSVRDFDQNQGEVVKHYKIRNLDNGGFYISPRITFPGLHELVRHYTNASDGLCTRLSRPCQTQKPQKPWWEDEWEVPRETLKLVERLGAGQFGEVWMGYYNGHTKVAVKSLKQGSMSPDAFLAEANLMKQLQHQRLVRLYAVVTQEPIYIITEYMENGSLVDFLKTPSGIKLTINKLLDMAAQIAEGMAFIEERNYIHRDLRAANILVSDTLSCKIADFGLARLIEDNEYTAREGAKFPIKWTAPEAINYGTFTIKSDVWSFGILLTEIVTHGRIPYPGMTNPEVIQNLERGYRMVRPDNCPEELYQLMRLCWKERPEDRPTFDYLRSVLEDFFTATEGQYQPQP

[11] = molecular target: Maternal embryonic leucine zipper kinase (Homo sapiens) (UniProt Q14680); test: Inhibition of MELK (unknown origin) at 1 uM relative to control; summary of the method: as §1
Chain of Maternal embryonic leucine zipper kinase (Homo sapiens) (Q14680 whole entry, looked up): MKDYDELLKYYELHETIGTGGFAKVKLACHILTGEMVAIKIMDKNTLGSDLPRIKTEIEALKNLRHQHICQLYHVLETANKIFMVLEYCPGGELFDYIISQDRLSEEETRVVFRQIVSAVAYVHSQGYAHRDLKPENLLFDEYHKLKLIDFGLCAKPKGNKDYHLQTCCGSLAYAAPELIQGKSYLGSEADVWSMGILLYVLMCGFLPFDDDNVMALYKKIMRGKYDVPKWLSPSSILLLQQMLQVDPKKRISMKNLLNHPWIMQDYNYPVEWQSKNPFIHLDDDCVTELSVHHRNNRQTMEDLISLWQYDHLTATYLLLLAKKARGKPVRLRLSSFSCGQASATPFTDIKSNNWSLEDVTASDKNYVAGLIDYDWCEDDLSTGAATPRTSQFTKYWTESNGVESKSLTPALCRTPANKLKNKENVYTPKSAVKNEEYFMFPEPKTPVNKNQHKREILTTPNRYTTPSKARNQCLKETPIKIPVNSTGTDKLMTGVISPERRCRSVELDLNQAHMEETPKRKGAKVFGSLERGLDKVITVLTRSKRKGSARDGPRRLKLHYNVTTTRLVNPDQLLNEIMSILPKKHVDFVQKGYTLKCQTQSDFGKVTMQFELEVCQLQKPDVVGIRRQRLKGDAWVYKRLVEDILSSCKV

[12] = molecular target: Casein kinase 2 (Homo sapiens) (UniProt P67870+P68400+P19784+Q8NEV1); test: Inhibition of CK2 (unknown origin) at 1 uM relative to control; type: protein assay; summary of the method: as §2

Chain of Serine/threonine-protein kinase Nek6 (Homo sapiens) (Q9HC98 whole entry): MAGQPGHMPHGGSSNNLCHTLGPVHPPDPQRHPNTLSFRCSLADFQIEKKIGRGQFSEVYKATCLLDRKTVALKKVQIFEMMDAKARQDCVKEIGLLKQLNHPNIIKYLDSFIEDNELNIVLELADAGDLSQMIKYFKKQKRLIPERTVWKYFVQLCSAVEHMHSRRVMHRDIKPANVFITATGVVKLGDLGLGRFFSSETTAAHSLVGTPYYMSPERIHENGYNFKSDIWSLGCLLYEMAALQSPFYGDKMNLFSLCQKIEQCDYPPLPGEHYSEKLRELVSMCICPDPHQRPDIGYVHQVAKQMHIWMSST

SMILES | inhibition [1] [%] | inhibition [2] [%] | inhibition [3] [%] | inhibition [4] [%] | inhibition [5] [%] | inhibition [6] [%] | inhibition [7] [%] | inhibition [8] [%] | inhibition [9] [%] | inhibition [10] [%] | inhibition [11] [%] | inhibition [12] [%]
Cc1n[nH]c2ccnc(NC3CCCCC3)c12 | 13 | 88 | 32 | 0 | 0 | – | – | – | – | – | – | –
Cc1n[nH]c2ccnc(Nc3ccc4ncsc4c3)c12 | – | – | 56 | 13 | – | – | – | – | – | – | – | –
Cc1n[nH]c2ccnc(Nc3ccccc3F)c12 | 12 | 81 | 55 | 43 | 18 | – | – | – | – | – | – | –
CC(C)n1cc(-c2n[nH]c3ccnc(OC4CCOCC4)c23)cn1 | – | – | – | – | – | 0 | 0 | 0 | 29 | 0 | 84 | 20
Cc1n[nH]c2ccnc(OC3CCCCC3)c12 | 4 | 98 | 86 | 27 | 12 | – | – | – | – | – | – | –
c1cc(-c2n[nH]c3ccnc(OC4CCOCC4)c23)cc(N2CCOCC2)n1 | – | – | – | – | – | 0 | 2 | 9 | 43 | 8 | 79 | 3
